In PubChem BioAssay AID809 (SRMLSC, 2007) one finds EC50 data, which are given here for 93 compounds.

As a reminder, the EC50 is the concentration needed to bring the measured effect to its halfway point.

The subject of this experiment is S. cerevisiae DeaD BB579, nicotinamide rescue growth, OD615 48 h. Put plainly: rescue of nicotinamide-suppressed growth of yeast BB579, dose response, yeast lifespan extension project, S. cerevisiae (AID 809). In outline: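 System – S. cerevisiae DeaD strain BB579 · Buffer or medium – CSMM-D glucose restrictive medium · Times – culture pre-incubation 4 h, then compound exposure 48 h, both 30 °C · Signal – OD615 absorbance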

Active and inactive are the calls of the source.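 Rule for the calls: active = EC50 for reversing nicotinamide-shortened yeast lifespan at or below a set limit; inactive = EC50 above that limit.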

With `O=C1/C(=C/c2cccnc2)CCC/C1=C\c1cccnc1`, the concentration for a half-maximal effect (EC50) is 7.04 µM.

For `Cc1ccc(NC(=O)Nc2nc(-c3ccc(C)s3)cs2)cc1`, the EC50 was > 10 µM (inactive).

Consider `CCOC(=O)CN1C(=O)N[C@H](c2ccc(Br)cc2)C(C(C)=O)=C1C`, for which the EC50 is > 10 µM (inactive).

As for `CC(C)Cn1c(=O)c(C(=O)Nc2cnccn2)c(O)c2ccccc21`, the EC50 is 9.1 µM.

For the compound `COc1ccccc1C(=O)Oc1cc(N)n(S(=O)(=O)c2ccc(C)cc2)n1`, the EC50 is > 10 µM (inactive).

In the case of `O=C(NCC1CCCO1)c1c(O)c2ccccc2[nH]c1=O` (stereo not drawn), the EC50 is > 10 µM (inactive).

For the compound `CCOC(=O)COc1ccccc1/C=C\[N+](=O)[O-]`, the concentration giving a half-maximal response (EC50) is 1.79 µM.

On to `CC1(C)Cc2ccccc2-c2nnc(SCC(=O)Nc3ccc4c(c3)OCO4)n21`, for which the EC50 is > 10 µM (inactive).

Turning to `O=C(c1ccccc1)C(CN1CCCC1)c1ccccc1` (stereo not drawn), the half-maximal effective concentration (EC50) is 9.14 µM.

Take `O=[N+]([O-])c1c(C(Cl)Cl)nn(-c2ccccc2)c1N1CCCC1`: the EC50 is 7.47 µM.

In the case of `CCSc1ccccc1C(=O)n1nnc2ccccc21`, the EC50 is 7.79 µM.

As for `COc1ccc(NCc2nc3ccccc3n2CCOc2ccccc2)cc1`, the EC50 was 5.29 µM.

For the compound `O=C(NC(=S)NNC(=O)c1ccc(Cl)cc1Cl)c1cccnc1`, the half-maximal effective concentration (EC50) was 9.35 µM.

`CCOC(=O)c1c(NC(=O)C2C3C=CC(C3)C2C(=O)O)sc2c1CCC(CC)C2` (stereo not drawn): the EC50 was > 10 µM (inactive).

With `C=CCn1c(-c2ccc(OC)cc2)csc1=Nc1c(C)n(C)n(-c2ccccc2)c1=O`, the EC50 was > 10 µM (inactive).

Consider `O=C(CCc1ccccc1)NCCCN1CCOCC1`, for which the EC50 was > 10 µM (inactive).

As for `O=C(COc1ccc([N+](=O)[O-])cc1)N(Cc1ccccc1)Cc1ccccc1`, the EC50 was > 10 µM (inactive).

In the case of `C/C=C/Cn1c(N2CCCCCC2)nc2c1c(=O)[nH]c(=O)n2C`, the EC50 was > 10 µM (inactive).

Consider `CCOC(=O)CC1=NN(c2ccccc2)C(=O)/C1=C\c1ccc(OC)cc1OC`, for which the EC50 is 8.5 µM.

Turning to `CC(C)C(OC(=O)CN1C(=O)COc2ccccc21)C(=O)NC1CCCC1` (stereo not drawn), the EC50 was > 10 µM (inactive).

With `CCCCC(CC)Cn1c2nc3ccccc3nc2c2c(=N)oc(C)nc21` (stereo not drawn), the EC50 is > 10 µM (inactive).

With `CCn1c(/N=C/c2ccccc2NS(=O)(=O)c2ccc(C)cc2)nc2ccccc21`, the EC50 was 3.3 µM.

On to `CCCCNC(=O)/C(C#N)=C/c1cccnc1`, for which the EC50 was 9.27 µM.

On to `CCCC(=O)C1C(=O)CC(CC(C)SCC)CC1=O` (stereo not drawn), for which the 50% effective concentration (EC50) was 2.33 µM.

On to `CCCCCC(=O)N1CCN(CCN=CC2=C(O)CC(c3ccc(OC)c(OC)c3)CC2=O)CC1` (stereo not drawn), for which the EC50 was > 10 µM (inactive).

Take `CCn1c(=O)c2ccccc2n2c(SCC(=O)N3CCCc4ccccc43)nnc12`: the EC50 was > 10 µM (inactive).

Take `O=C1CC(c2ccccc2)CC(O)=C1C=NCCN1CCN(C(=O)Nc2ccccc2)CC1` (stereo not drawn): the concentration for a half-maximal effect (EC50) is 6.64 µM.

`O=C1NC(=O)N(CCC2=CCCCC2)C(=O)/C1=C\c1cccs1`: the EC50 was 7.01 µM.

Regarding `O=C(NC(=S)Nc1nc2c(s1)CSc1ccccc1-2)c1ccccc1`, the EC50 was > 10 µM (inactive).

On to `CN1CCN(CC(=O)Nc2ccc(Cl)cc2Cl)CC1`, for which the EC50 was > 10 µM (inactive).

For the compound `Cc1nonc1NC(=O)CSc1nc(C2CCCCC2)nc2ccccc12`, the EC50 was > 10 µM (inactive).

In the case of `COc1ccc(-c2cc(C(F)(F)F)nc(S(C)(=O)=O)n2)cc1OC`, the half-maximal effective concentration (EC50) is 8.76 µM.

For the compound `Cc1ccc(OCC(=O)c2c(O)c3ccccc3oc2=O)cc1C`, the EC50 is 8.97 µM.

As for `COc1ccc(CNC(=O)c2c(O)c3cccc4c3n(c2=O)CCC4)cc1`, the EC50 was > 10 µM (inactive).

In the case of `Cc1ccc2[nH]c(=O)c(CN(CCO)Cc3nnnn3CCc3ccccc3)cc2c1`, the EC50 was > 10 µM (inactive).

With `O=c1c(Cl)c(NCCCO)cnn1-c1nc2ccccc2[nH]1`, the concentration giving a half-maximal response (EC50) is 7.65 µM.

With `O=C(c1cnn2c(C(F)F)cc(C3CC3)nc12)N1CCCC1`, the EC50 was > 10 µM (inactive).

Consider `CC1(C)CC(=O)C2=C(C1)OC1=C(C(=O)CC(C)(C)C1)C2c1ccc(O)cc1O`, for which the EC50 was > 10 µM (inactive).

As for `CCOc1cc(Br)c(Br)c(C=Nc2ccc(NC(C)=O)cc2)c1O`, the EC50 was 5.03 µM.

For the compound `Cc1nc(SC(C)C)[nH]c(=O)c1Cc1ccccc1`, the EC50 was > 10 µM (inactive).

On to `COc1cc(/C=c2\sc3nc(-c4ccncc4)nn3c2=O)ccc1OC(C)=O`, for which the EC50 was > 10 µM (inactive).

For the compound `CCOc1ccc(NCc2nc3ccccc3n2CCOc2ccccc2)cc1`, the EC50 is 3.28 µM.

`CN(C)C=C1C(=O)N(C2CCCCC2)C(=O)N(C2CCCCC2)C1=O`: the concentration for a half-maximal effect (EC50) is 6.96 µM.

Turning to `CC(=O)[C@H]1[C@H](c2cccc(Cl)c2)C(C#N)(C#N)[C@@H]2c3ccccc3C=CN21`, the EC50 was 8.71 µM.

For the compound `O=C1c2ccccc2C(=O)N1c1ncc(Cc2ccc(Cl)cc2)s1`, the EC50 is > 10 µM (inactive).

In the case of `Cc1nc2ccccc2n1-c1ccccc1`, the EC50 is > 10 µM (inactive).

`Cc1ccc(S(=O)(=O)Nc2ccccc2/C=N/c2nc3ccccc3n2C(C)C)cc1`: the EC50 was > 10 µM (inactive).

With `O=c1c2c3c(sc2ncn1/N=C/c1ccc([N+](=O)[O-])o1)CCCC3`, the EC50 was > 10 µM (inactive).

As for `COc1cccc(CSc2nc3ccccc3cc2C=O)c1`, the EC50 was 8.96 µM.

For `COc1ccc(C(=O)C(CN2CCOCC2)c2ccccc2)cc1F` (stereo not drawn), the EC50 is 4.62 µM.

As to `CC1CCc2cc(F)cc3c(O)c(C(=O)NCc4ccco4)c(=O)n1c23` (stereo not drawn), the EC50 was > 10 µM (inactive).

On to `O=C(NCc1ccco1)c1cc(C(=O)C2CCCCC2)c[nH]1`, for which the EC50 was > 10 µM (inactive).

For `CCCCC(=Nc1ccccc1OC)C1=C(O)CC(c2ccccc2)CC1=O` (stereo not drawn), the concentration for a half-maximal effect (EC50) was 4.5 µM.

With `Cc1ncc(C23CC4CC(CC(C4)C2)C3)[nH]1`, the EC50 was > 10 µM (inactive).

As for `CCOc1ccc(/C=C2/C(=O)NC(=O)N(CCc3ccc(F)cc3)C2=O)cc1`, the EC50 is > 10 µM (inactive).

As for `CCCN1C(=O)/C(=C/c2ccncc2)SC1=S`, the half-maximal effective concentration (EC50) is 6.93 µM.

In the case of `Cc1cc(C(=O)CN2C(=O)NC(C)(CC(C)C)C2=O)c(C)n1-c1ccc2c(c1)OCO2` (stereo not drawn), the EC50 was > 10 µM (inactive).

As to `CC(C)Cc1nn2c(=O)cc(O)nc2s1`, the EC50 is 8.79 µM.

As to `CCn1ccc(C(=O)Nc2ccc(S(=O)(=O)Nc3ccccc3OC)cc2)n1`, the EC50 was > 10 µM (inactive).

As to `C=CCn1c(C)cc(C(=O)COc2ncnc3sccc23)c1C`, the EC50 is 9.94 µM.

In the case of `N=c1c2c(-c3ccccc3)c(-c3ccccc3)n(Cc3ccco3)c2ncn1CCCn1ccnc1`, the concentration for a half-maximal effect (EC50) was 9.85 µM.

`CCOC(=O)CSC1=NC(=O)/C(=C/c2ccc(OC)cc2)S1`: the EC50 was 6.43 µM.

With `CCOc1ccc2nc(NCCNC(=O)Nc3ccccc3)c(C#N)cc2c1`, the EC50 is > 10 µM (inactive).

For `COc1ccc(NC(=O)/C(Cl)=C(/Cl)S(=O)Cc2ccc(C)cc2)cn1` (stereo not drawn), the EC50 is > 10 µM (inactive).

`Cc1ccc2[nH]c3c(c2c1)CC/C(=C/c1ccccc1)C3=O`: the EC50 is > 10 µM (inactive).

For `CC(C)c1ccc(C2=C(O)c3ccccc3C(=O)C2=O)cc1`, the EC50 was > 10 µM (inactive).

For `CCCCC(=Nc1ccc(N)cc1)C1=C(O)C(C(=O)OC)C(C)(C)CC1=O` (stereo not drawn), the 50% effective concentration (EC50) is 5.51 µM.

For `O=c1c(-c2ccc(Cl)cc2)[n+]([O-])c2ccccc2n1OCc1ccccn1`, the EC50 was > 10 µM (inactive).

Turning to `Cc1ccnc(N=Cc2c(O)ccc3oc4c(c23)CCCC4)c1`, the half-maximal effective concentration (EC50) is 8.47 µM.

As to `N#Cc1cc(C(=O)c2cc(F)ccc2O)cn(-c2nccs2)c1=O`, the EC50 was > 10 µM (inactive).

With `CCc1ccc2nc(N3C(=O)C(O)=C(C(=O)c4ccco4)C3c3cccs3)sc2c1` (stereo not drawn), the EC50 is 9.41 µM.

On to `O=C(/C=C/c1ccccc1)C1C(=O)c2ccccc2C1=O`, for which the EC50 is > 10 µM (inactive).

Take `CCSc1nnc(NC(=O)C2(C)Cc3ccccc3C(=O)O2)s1` (stereo not drawn): the 50% effective concentration (EC50) was 6.52 µM.

As to `CC(=O)Nc1ccc(C(=O)CSc2nnc(-c3ccc(O)cc3)n2CC2CCCO2)cc1` (stereo not drawn), the EC50 was > 10 µM (inactive).

Consider `COC(=O)C1=C(N)OC2=C(C(=O)CC(C)(C)C2)C1c1cccs1` (stereo not drawn), for which the EC50 was 8.93 µM.

`CCCn1[nH]cc(SC)c(=O)c1=O`: the EC50 is 8.67 µM.

Regarding `C/C(=N\NC(=O)c1cccnc1)c1c(O)cc(C)oc1=O`, the EC50 was > 10 µM (inactive).

With `COc1cc(OC)cc(-c2nc3ccccc3c(=O)n2OC(=O)c2ccc(Br)cc2)c1`, the concentration for a half-maximal effect (EC50) was 6.14 µM.

Consider `CC(=Nc1ccc2c(c1)nc(CO)n2C)C1=C(O)CC(C)(C)CC1=O`, for which the EC50 was > 10 µM (inactive).

As to `COc1ccc(C(=O)C(CN2CCOCC2)c2ccccc2)cc1` (stereo not drawn), the EC50 is 7.11 µM.

As for `O=C(CCN1CCCCCC1)Nc1ccc(F)cc1`, the EC50 is > 10 µM (inactive).

Regarding `O=c1c2ccccc2sn1-c1ccccc1`, the EC50 was > 10 µM (inactive).

In the case of `CCc1ccc2c(c1)CCCN2C(=O)c1ccccc1C(=O)O`, the EC50 is 9.34 µM.

With `CCOc1ccc(N=Cc2c(O)c3ccccc3oc2=O)cc1`, the EC50 is > 10 µM (inactive).

In the case of `O=C1CC(c2ccccc2)CC(O)=C1C=NCCN1CCNCC1` (stereo not drawn), the EC50 is > 10 µM (inactive).

Take `CC1(C)CC(=O)c2sc(NS(C)(=O)=O)nc2C1`: the EC50 was > 10 µM (inactive).

On to `COC(=O)c1sc(S(=O)(=O)Nc2ccc(Br)cc2)c(C(=O)OC)c1C`, for which the EC50 is > 10 µM (inactive).

For the compound `Cc1cc(C)c(S(=O)(=O)c2ccccc2)c(OC(=O)c2cc(F)c(F)cc2Cl)n1`, the EC50 was 7.24 µM.

On to `O=C1C(C2=C(O)c3ccccc3C2=O)=Nc2ccccc21`, for which the half-maximal effective concentration (EC50) was 1.7 µM.

Take `C=CCN(CC=C)c1nc2ccccc2nc1C(C#N)C(=O)OC(C)C` (stereo not drawn): the EC50 was > 10 µM (inactive).

Take `O=C(N/N=C/c1cccc(F)c1)c1c(O)c2ccccc2[nH]c1=O`: the concentration for a half-maximal effect (EC50) was 3.21 µM.

For `c1ccc(-c2c(-c3ccccc3)n(Cc3ccco3)c3ncnc(NCCCn4ccnc4)c23)cc1`, the EC50 is 1.98 µM.

For the compound `CCOc1ccc(C2=NNC(c3cccs3)=Nc3ccc(OCC)cc32)cc1`, the EC50 is > 10 µM (inactive).
